Data taken from ChEMBL document CHEMBL2021811, “The discovery of potent and selective pyridopyrimidin-7-one based inhibitors of B-RafV600E kinase” (Bioorg Med Chem Lett, 2012).
The source made the active and inactive calls. The rule behind the calls is not given here.

system: not listed separately; test: AUC in mouse at 30 mg/kg, po; format: ADME, organism-based; set-up: dose 30 mg/kg, route oral; details: plasma

| SMILES | AUC [µM·h] |
| --- | --- |
| CCCS(=O)(=O)Nc1ccc(F)c(-c2cc3cnc(NCC4CC4)nc3n(C)c2=O)c1F | 133 |
| CCCS(=O)(=O)Nc1ccc(F)c(-c2cc3cnc(NCCCO)nc3n(C)c2=O)c1F | 20 |
| CCCS(=O)(=O)Nc1ccc(F)c(-c2cc3cnc(NCCO)nc3n(C)c2=O)c1F | 1 |

system: not listed separately; test: Permeability across human Caco2 cells; format: ADME, cell-based; details: Caco-2, read-out: permeability
In short: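 Caco-2 monolayer permeability is reported as a class: low <2 × 10^-6 cm/s, medium 2–8 × 10^-6 cm/s, high >8 × 10^-6 cm/s.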

| SMILES | Papp [×10⁻⁶ cm/s] |
| --- | --- |
| CCCS(=O)(=O)Nc1ccc(F)c(-c2cc3cnc(NCC4CC4)nc3n(C)c2=O)c1F | > 8 |
| CCCS(=O)(=O)Nc1ccc(F)c(-c2cc3cnc(NCCCO)nc3n(C)c2=O)c1F | > 8 |
| CCCS(=O)(=O)Nc1ccc(F)c(-c2cc3cnc(NCCO)nc3n(C)c2=O)c1F | > 8 |

biological target: T1, Serine/threonine-protein kinase B-raf (Homo sapiens, UniProt P15056, V600E); test: Inhibition of full-length B-Raf V600E mutant assessed as reduction in incorporation of radiolabeled phosphate from [gamma-33P]ATP into FSBA-modified wild-type MEK.; details: not given
T1 sequence (P15056 2-766 V600E limits assumed): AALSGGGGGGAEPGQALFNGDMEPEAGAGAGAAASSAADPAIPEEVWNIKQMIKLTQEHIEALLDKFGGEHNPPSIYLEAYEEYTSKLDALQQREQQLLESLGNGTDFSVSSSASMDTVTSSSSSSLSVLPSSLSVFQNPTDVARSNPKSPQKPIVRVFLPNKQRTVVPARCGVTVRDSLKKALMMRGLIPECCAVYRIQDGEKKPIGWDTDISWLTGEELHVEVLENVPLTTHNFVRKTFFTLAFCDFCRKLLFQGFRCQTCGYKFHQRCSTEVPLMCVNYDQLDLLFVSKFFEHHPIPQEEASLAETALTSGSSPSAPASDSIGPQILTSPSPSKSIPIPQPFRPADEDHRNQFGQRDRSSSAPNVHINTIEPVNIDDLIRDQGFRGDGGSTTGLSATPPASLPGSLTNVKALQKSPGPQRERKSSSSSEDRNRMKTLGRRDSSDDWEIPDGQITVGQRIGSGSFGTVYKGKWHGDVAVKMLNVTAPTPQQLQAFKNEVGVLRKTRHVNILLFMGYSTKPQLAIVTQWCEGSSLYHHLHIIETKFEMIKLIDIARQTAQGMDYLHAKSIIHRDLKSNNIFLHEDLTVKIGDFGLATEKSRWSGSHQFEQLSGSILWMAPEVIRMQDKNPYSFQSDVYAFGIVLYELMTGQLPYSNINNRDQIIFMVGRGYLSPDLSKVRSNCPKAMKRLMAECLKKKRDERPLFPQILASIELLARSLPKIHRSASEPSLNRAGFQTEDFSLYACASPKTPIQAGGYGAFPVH

| SMILES | IC50 [nM] |
| --- | --- |
| CCCS(=O)(=O)Nc1ccc(F)c(-c2cc3cnc(NC4CCOCC4)nc3n(C)c2=O)c1F | 15 |
| CCCS(=O)(=O)Nc1ccc(F)c(-c2ccc3ccncc3c2)c1F | 340 |
| CCCS(=O)(=O)Nc1ccc(C)c(-c2ccc3nc(N)ncc3c2)c1 | 128 |
| CCCS(=O)(=O)Nc1ccc(F)c(-c2ccc3ccncc3n2)c1F | 3610 |
| CCCS(=O)(=O)Nc1ccc(F)c(-c2cc3cnc(Nc4ccccc4)nc3n(C)c2=O)c1F | 0.5 |
| CCCS(=O)(=O)Nc1ccc(F)c(-c2cc3cnc(NCC4CC4)nc3n(C)c2=O)c1F | 3 |
| CCCS(=O)(=O)Nc1ccc(F)c(-c2cc3ccncc3[nH]2)c1F | > 10000 |
| CCCS(=O)(=O)Nc1ccc(F)c(-c2cc3cnc(Nc4cnn(C)c4)nc3n(C)c2=O)c1F | 0.4 |
| CCCS(=O)(=O)Nc1ccc(F)c(-c2ccc3cc(N)ncc3c2)c1F | 549 |
| CCCS(=O)(=O)Nc1ccc(F)c(-c2cc3cnc(NC)nc3n(C)c2=O)c1F | 9 |
| CCCS(=O)(=O)Nc1ccc(F)c(-c2cc3cnccc3cn2)c1F | 241 |
| CCCS(=O)(=O)Nc1ccc(F)c(-c2cc3cnccc3c(=O)n2C)c1F | 71 |
| CCCS(=O)(=O)Nc1ccc(F)c(-c2cc3cnc(Nc4cccnc4)nc3n(C)c2=O)c1F | 0.5 |
| CCCS(=O)(=O)Nc1ccc(F)c(-c2cc3cnc(N)nc3n(C)c2=O)c1F | 10 |
| CCCS(=O)(=O)Nc1ccc(F)c(-c2ccc3nc(N)ncc3c2)c1 | > 10000 |
| CCCS(=O)(=O)Nc1ccc(F)c(-c2cc3cnc(NCCO)nc3n(C)c2=O)c1F | 6 |
| CCCS(=O)(=O)Nc1ccc(F)c(-c2ccc3nc(N)ncc3c2)c1F | 140 |
| CCCS(=O)(=O)Nc1ccc(F)c(-c2cc3cncc(Br)c3cn2)c1F | 72 |
| CCCS(=O)(=O)Nc1ccc(F)c(-c2cc3cnccc3n(CCc3ccccc3)c2=O)c1F | 13 |

biological target: Proto-oncogene tyrosine-protein kinase Src (Homo sapiens) (UniProt P12931); test: Inhibition of SRC at 1 uM; details: not given
Sequence (P12931 2-536 limits assumed): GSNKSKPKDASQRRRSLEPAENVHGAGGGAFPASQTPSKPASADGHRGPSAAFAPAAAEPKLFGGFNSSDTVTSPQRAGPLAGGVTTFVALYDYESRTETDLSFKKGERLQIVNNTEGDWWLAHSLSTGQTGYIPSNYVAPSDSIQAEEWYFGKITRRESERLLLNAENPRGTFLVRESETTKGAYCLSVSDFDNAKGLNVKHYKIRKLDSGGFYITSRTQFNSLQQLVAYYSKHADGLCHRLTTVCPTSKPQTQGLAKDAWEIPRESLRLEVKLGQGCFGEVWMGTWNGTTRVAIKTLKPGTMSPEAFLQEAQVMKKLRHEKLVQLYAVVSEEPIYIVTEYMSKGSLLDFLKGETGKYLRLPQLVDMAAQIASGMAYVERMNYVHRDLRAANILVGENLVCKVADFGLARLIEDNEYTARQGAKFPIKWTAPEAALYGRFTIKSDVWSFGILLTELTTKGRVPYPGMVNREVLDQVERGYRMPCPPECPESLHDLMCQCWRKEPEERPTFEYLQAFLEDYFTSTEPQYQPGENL

| SMILES | inhibition [%] |
| --- | --- |
| CCCS(=O)(=O)Nc1ccc(F)c(-c2cc3cnc(Nc4ccccc4)nc3n(C)c2=O)c1F | > 90 |
| CCCS(=O)(=O)Nc1ccc(F)c(-c2cc3cnc(Nc4cnn(C)c4)nc3n(C)c2=O)c1F | > 90 |
| CCCS(=O)(=O)Nc1ccc(F)c(-c2cc3cnc(Nc4cccnc4)nc3n(C)c2=O)c1F | > 90 |

system: not listed separately; test: Clearance in mouse at 2.5 mg/kg, iv; format: ADME, organism-based; set-up: dose 2.5 mg/kg, route intravenous; details: in vivo
In short: (§1)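 Mouse intravenous pharmacokinetics at 2.5 mg/kg. Observed clearance is reported in ml/min/kg and volume of distribution in l/kg.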

| SMILES | clearance [mL/min/kg] |
| --- | --- |
| CCCS(=O)(=O)Nc1ccc(F)c(-c2cc3cnc(NCC4CC4)nc3n(C)c2=O)c1F | 3 |
| CCCS(=O)(=O)Nc1ccc(F)c(-c2cc3cnc(NCCO)nc3n(C)c2=O)c1F | 74 |

biological target: Tyrosine-protein kinase Fgr (Homo sapiens) (UniProt P09769); test: Inhibition of FGR at 1 uM; details: not given
Sequence (P09769 2-529 limits assumed): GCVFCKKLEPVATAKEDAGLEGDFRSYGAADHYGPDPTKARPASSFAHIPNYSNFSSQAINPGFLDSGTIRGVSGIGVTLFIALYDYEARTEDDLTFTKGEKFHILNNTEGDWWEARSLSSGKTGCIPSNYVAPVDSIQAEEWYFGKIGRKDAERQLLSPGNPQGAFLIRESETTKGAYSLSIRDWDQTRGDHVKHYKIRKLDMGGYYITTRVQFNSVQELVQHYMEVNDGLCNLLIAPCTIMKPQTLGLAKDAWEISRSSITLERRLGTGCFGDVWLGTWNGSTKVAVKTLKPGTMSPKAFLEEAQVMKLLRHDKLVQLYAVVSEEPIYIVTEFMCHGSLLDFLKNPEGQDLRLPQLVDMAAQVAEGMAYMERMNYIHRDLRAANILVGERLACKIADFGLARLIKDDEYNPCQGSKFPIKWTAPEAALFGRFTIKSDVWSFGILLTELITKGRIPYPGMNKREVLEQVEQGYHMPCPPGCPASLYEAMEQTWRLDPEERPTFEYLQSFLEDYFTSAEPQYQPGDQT

| SMILES | inhibition [%] |
| --- | --- |
| CCCS(=O)(=O)Nc1ccc(F)c(-c2cc3cnc(Nc4ccccc4)nc3n(C)c2=O)c1F | > 90 |
| CCCS(=O)(=O)Nc1ccc(F)c(-c2cc3cnc(Nc4cnn(C)c4)nc3n(C)c2=O)c1F | > 90 |
| CCCS(=O)(=O)Nc1ccc(F)c(-c2cc3cnc(Nc4cccnc4)nc3n(C)c2=O)c1F | > 90 |

system: not listed separately; test: Volume of distribution in mouse at 2.5 mg/kg, iv; format: ADME, organism-based; set-up: dose 2.5 mg/kg, route intravenous; details: in vivo; in short: as §1

| SMILES | Vd [L/kg] |
| --- | --- |
| CCCS(=O)(=O)Nc1ccc(F)c(-c2cc3cnc(NCC4CC4)nc3n(C)c2=O)c1F | 0.46 |
| CCCS(=O)(=O)Nc1ccc(F)c(-c2cc3cnc(NCCCO)nc3n(C)c2=O)c1F | 20 |
| CCCS(=O)(=O)Nc1ccc(F)c(-c2cc3cnc(NCCO)nc3n(C)c2=O)c1F | 1 |

biological target: Vascular endothelial growth factor receptor 2 (Homo sapiens) (UniProt P35968); test: Inhibition of KDR at 1 uM; details: not given
Sequence (P35968 whole entry): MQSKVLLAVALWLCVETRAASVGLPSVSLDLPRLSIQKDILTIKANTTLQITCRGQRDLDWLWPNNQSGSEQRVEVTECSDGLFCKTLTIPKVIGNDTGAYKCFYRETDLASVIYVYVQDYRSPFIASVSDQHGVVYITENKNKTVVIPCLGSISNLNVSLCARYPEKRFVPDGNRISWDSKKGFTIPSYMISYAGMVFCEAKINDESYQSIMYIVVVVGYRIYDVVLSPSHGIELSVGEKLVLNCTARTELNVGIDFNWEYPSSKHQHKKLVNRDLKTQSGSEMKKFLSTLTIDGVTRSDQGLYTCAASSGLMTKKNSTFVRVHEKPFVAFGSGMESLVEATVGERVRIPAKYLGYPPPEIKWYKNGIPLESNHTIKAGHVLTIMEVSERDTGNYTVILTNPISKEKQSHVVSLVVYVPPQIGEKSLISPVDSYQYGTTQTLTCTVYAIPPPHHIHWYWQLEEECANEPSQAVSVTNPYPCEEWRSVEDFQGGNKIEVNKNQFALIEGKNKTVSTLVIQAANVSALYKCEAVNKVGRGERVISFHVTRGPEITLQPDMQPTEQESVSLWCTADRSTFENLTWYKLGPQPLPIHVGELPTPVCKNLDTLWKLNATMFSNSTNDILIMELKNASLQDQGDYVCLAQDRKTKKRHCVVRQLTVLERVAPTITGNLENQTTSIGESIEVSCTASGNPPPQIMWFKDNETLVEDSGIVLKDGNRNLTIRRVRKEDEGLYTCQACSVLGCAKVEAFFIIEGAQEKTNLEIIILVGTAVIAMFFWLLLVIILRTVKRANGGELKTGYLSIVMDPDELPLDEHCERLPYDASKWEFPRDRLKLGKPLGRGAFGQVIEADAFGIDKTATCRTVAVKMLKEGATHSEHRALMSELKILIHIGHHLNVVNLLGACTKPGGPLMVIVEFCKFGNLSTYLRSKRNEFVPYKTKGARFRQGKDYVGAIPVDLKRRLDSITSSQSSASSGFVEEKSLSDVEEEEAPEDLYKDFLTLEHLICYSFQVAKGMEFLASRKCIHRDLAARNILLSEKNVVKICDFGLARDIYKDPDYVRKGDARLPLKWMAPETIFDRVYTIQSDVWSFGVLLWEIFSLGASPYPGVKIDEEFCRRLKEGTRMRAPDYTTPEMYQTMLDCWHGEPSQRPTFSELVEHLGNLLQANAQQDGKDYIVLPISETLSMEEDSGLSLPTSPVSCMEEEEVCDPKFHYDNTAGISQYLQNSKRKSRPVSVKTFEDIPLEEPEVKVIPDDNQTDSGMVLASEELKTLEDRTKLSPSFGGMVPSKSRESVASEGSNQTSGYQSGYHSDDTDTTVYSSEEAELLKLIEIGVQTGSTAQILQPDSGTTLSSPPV

| SMILES | inhibition [%] |
| --- | --- |
| CCCS(=O)(=O)Nc1ccc(F)c(-c2cc3cnc(Nc4ccccc4)nc3n(C)c2=O)c1F | > 90 |
| CCCS(=O)(=O)Nc1ccc(F)c(-c2cc3cnc(Nc4cnn(C)c4)nc3n(C)c2=O)c1F | > 90 |
| CCCS(=O)(=O)Nc1ccc(F)c(-c2cc3cnc(Nc4cccnc4)nc3n(C)c2=O)c1F | > 90 |

biological target: Tyrosine-protein kinase Lck (Homo sapiens) (UniProt P06239); test: Inhibition of LCK at 1 uM; details: not given
Sequence (P06239 2-509 limits assumed): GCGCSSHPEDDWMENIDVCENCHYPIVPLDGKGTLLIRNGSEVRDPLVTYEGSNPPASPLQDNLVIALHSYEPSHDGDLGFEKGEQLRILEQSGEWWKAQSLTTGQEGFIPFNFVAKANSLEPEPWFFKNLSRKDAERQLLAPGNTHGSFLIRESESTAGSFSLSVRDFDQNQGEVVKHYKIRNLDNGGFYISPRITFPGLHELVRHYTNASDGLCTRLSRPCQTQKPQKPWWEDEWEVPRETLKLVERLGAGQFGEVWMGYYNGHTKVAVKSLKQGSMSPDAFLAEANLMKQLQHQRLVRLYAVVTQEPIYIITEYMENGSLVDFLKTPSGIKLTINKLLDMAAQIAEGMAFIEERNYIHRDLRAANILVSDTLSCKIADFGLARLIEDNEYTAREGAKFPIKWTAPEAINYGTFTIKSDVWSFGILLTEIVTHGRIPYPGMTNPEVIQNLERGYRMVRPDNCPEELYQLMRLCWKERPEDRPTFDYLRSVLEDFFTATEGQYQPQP

| SMILES | inhibition [%] |
| --- | --- |
| CCCS(=O)(=O)Nc1ccc(F)c(-c2cc3cnc(Nc4ccccc4)nc3n(C)c2=O)c1F | > 90 |
| CCCS(=O)(=O)Nc1ccc(F)c(-c2cc3cnc(Nc4cnn(C)c4)nc3n(C)c2=O)c1F | > 90 |
| CCCS(=O)(=O)Nc1ccc(F)c(-c2cc3cnc(Nc4cccnc4)nc3n(C)c2=O)c1F | > 90 |

system: not listed separately; test: Antitumor activity against B-Raf V600E mutant expressing human LOX cells xenografted in mouse assessed as tumor growth inhibition at 30 mg/kg, QD from day 1 to day 4 measured on day 5; format: functional; details: read-out: TGI
In short: (§2)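 Nude mice bearing established LOX (B-Raf V600E) xenografts were dosed at 30 mg/kg once daily on days 1–4, with vehicle controls at 10 ml/kg. Tumor volume was measured on days 1, 3, 5, 8 and 11.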

| SMILES | inhibition in vivo at 30 mg/kg [%] |
| --- | --- |
| CCCS(=O)(=O)Nc1ccc(F)c(-c2cc3cnc(NCC4CC4)nc3n(C)c2=O)c1F | 74 |

system: not listed separately; test: Antitumor activity against B-Raf V600E mutant expressing human LOX cells xenografted in mouse assessed as tumor growth inhibition at 30 mg/kg, QD from day 1 to day 4 measured on day 8; format: functional; details: read-out: TGI; in short: as §2

| SMILES | inhibition in vivo at 30 mg/kg [%] |
| --- | --- |
| CCCS(=O)(=O)Nc1ccc(F)c(-c2cc3cnc(NCC4CC4)nc3n(C)c2=O)c1F | 96 |

biological target: LIM domain kinase 1 (Homo sapiens) (UniProt P53667); test: Inhibition of human LIMK1 at 1 uM in presence of ATP at level equals to ~ Km of ATP; details: not given

| SMILES | inhibition [%] |
| --- | --- |
| CCCS(=O)(=O)Nc1ccc(F)c(-c2cc3cnc(NCC4CC4)nc3n(C)c2=O)c1F | > 80 |

biological target: Serine/threonine-protein kinase B-raf (Homo sapiens) (UniProt P15056); test: Inhibition of human B-raf at 1 uM in presence of ATP at level equals to ~ Km of ATP; details: not given

| SMILES | inhibition |
| --- | --- |
| CCCS(=O)(=O)Nc1ccc(F)c(-c2cc3cnc(NCC4CC4)nc3n(C)c2=O)c1F | Active |

biological target: T1, Serine/threonine-protein kinase B-raf; test: Inhibition of full-length B-Raf V600E mutant in human MALME-3M cells assessed as reduction in basal ERK1/2 phosphorylation incubated for 1 hr; format: cell-based; details: not given

| SMILES | IC50 [nM] |
| --- | --- |
| CCCS(=O)(=O)Nc1ccc(F)c(-c2cc3cnc(NC4CCOCC4)nc3n(C)c2=O)c1F | 73 |
| CCCS(=O)(=O)Nc1ccc(C)c(-c2ccc3nc(N)ncc3c2)c1 | > 10000 |
| CCCS(=O)(=O)Nc1ccc(F)c(-c2cc3cnc(Nc4ccccc4)nc3n(C)c2=O)c1F | 5 |
| CCCS(=O)(=O)Nc1ccc(F)c(-c2cc3cnc(NCC4CC4)nc3n(C)c2=O)c1F | 27 |
| CCCS(=O)(=O)Nc1ccc(F)c(-c2cc3cnc(NCCCO)nc3n(C)c2=O)c1F | 41 |
| CCCS(=O)(=O)Nc1ccc(F)c(-c2cc3cnc(Nc4cnn(C)c4)nc3n(C)c2=O)c1F | 1 |
| CCCS(=O)(=O)Nc1ccc(F)c(-c2cc3cnc(NC)nc3n(C)c2=O)c1F | 45 |
| CCCS(=O)(=O)Nc1ccc(F)c(-c2cc3cnccc3cn2)c1F | 703 |
| CCCS(=O)(=O)Nc1ccc(F)c(-c2cc3cnccc3c(=O)n2C)c1F | 445 |
| CCCS(=O)(=O)Nc1ccc(F)c(-c2cc3cnc(Nc4cccnc4)nc3n(C)c2=O)c1F | 3 |
| CCCS(=O)(=O)Nc1ccc(F)c(-c2cc3cnc(N)nc3n(C)c2=O)c1F | 93 |
| CCCS(=O)(=O)Nc1ccc(F)c(-c2cc3cnc(NCCO)nc3n(C)c2=O)c1F | 31 |
| CCCS(=O)(=O)Nc1ccc(F)c(-c2ccc3nc(N)ncc3c2)c1F | 682 |
| CCCS(=O)(=O)Nc1ccc(F)c(-c2cc3cncc(Br)c3cn2)c1F | 469 |
| CCCS(=O)(=O)Nc1ccc(F)c(-c2cc3cnccc3n(CCc3ccccc3)c2=O)c1F | 1160 |

system: not listed separately; test: Antitumor activity against B-Raf V600E mutant expressing human LOX cells xenografted in mouse assessed as tumor growth inhibition at 30 mg/kg, QD from day 1 to day 4 measured on day 11; format: functional; details: read-out: TGI; in short: as §2

| SMILES | inhibition in vivo at 30 mg/kg [%] |
| --- | --- |
| CCCS(=O)(=O)Nc1ccc(F)c(-c2cc3cnc(NCC4CC4)nc3n(C)c2=O)c1F | 97 |

system: not listed separately; test: Oral bioavailability in mouse at 30 mg/kg; format: ADME, organism-based; details: in vivo

| SMILES | bioavailability [%] |
| --- | --- |
| CCCS(=O)(=O)Nc1ccc(F)c(-c2cc3cnc(NCC4CC4)nc3n(C)c2=O)c1F | 33 |
| CCCS(=O)(=O)Nc1ccc(F)c(-c2cc3cnc(NCCO)nc3n(C)c2=O)c1F | 18 |

biological target: RAF proto-oncogene serine/threonine-protein kinase (Homo sapiens) (UniProt P04049); test: Inhibition of human C-raf at 1 uM in presence of ATP at level equals to ~ Km of ATP; details: not given

| SMILES | inhibition |
| --- | --- |
| CCCS(=O)(=O)Nc1ccc(F)c(-c2cc3cnc(NCC4CC4)nc3n(C)c2=O)c1F | Active |

biological target: Tyrosine-protein kinase ABL1 (Homo sapiens) (UniProt P00519); test: Inhibition of ABL at 1 uM; details: not given
Sequence (P00519 whole entry): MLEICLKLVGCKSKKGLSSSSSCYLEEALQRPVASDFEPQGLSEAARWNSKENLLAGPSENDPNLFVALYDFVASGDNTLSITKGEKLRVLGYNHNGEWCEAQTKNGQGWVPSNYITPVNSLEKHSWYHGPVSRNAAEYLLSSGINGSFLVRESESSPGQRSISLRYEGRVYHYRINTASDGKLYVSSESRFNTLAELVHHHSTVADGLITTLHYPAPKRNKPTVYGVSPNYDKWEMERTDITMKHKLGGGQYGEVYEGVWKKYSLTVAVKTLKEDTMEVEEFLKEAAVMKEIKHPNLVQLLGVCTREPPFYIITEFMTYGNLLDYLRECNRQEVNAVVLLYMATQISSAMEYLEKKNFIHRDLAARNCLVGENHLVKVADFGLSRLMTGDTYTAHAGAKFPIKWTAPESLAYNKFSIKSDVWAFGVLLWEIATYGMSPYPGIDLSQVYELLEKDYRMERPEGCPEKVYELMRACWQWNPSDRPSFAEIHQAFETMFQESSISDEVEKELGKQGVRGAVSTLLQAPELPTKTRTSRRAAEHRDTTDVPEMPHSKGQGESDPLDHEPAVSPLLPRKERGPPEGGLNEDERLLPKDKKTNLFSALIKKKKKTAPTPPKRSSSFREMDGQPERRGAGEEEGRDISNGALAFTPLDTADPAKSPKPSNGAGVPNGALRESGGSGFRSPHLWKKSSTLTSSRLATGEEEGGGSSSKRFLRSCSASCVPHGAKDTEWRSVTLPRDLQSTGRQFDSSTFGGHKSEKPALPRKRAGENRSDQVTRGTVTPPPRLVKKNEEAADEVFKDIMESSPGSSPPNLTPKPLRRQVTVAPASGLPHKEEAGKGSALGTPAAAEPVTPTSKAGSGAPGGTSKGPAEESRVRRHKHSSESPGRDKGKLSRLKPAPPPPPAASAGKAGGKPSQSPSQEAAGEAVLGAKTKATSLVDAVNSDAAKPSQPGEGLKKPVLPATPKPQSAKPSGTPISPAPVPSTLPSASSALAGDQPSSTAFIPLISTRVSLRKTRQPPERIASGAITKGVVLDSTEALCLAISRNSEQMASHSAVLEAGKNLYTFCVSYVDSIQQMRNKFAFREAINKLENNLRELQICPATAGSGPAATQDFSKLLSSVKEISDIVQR

| SMILES | inhibition [%] |
| --- | --- |
| CCCS(=O)(=O)Nc1ccc(F)c(-c2cc3cnc(Nc4ccccc4)nc3n(C)c2=O)c1F | > 90 |
| CCCS(=O)(=O)Nc1ccc(F)c(-c2cc3cnc(Nc4cnn(C)c4)nc3n(C)c2=O)c1F | > 90 |
| CCCS(=O)(=O)Nc1ccc(F)c(-c2cc3cnc(Nc4cccnc4)nc3n(C)c2=O)c1F | > 90 |
